Active and inactive are the calls of the source. No cut-off for these calls is given here.
Legend:
Staphylococcus aureus [1] = assay: Antimicrobial activity against Staphylococcus aureus isolate LP grown as biofilms at 40 uM incubated in dark for 30 mins; type: functional, organism-based
Outline: (§1)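 Biofilms grown 16 h at 37°C in polystyrene wells from overnight TSB cultures diluted in TSB + 0.25% glucose (S. epidermidis 1:200, S. aureus 1:50, S. aureus wells precoated with 20% human plasma). TBO in PBS added, kept dark 30 min at 37°C, no light. Biofilms scraped, sonicated, vortexed, and plated on TSB agar. CFU counted after 24 h at 37°C in the dark and compared with PBS-only controls.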

[2] = system: Staphylococcus epidermidis; assay: Antimicrobial activity against Staphylococcus epidermidis 1457 grown as biofilms at 40 uM incubated in dark for 30 mins; type: functional, organism-based; outline: as §1
Staphylococcus aureus [3] = assay: Phototoxicity against Staphylococcus aureus isolate LP grown as biofilms assessed as decrease in survival incubated at 40 uM followed by irradiation with 1 to 200J/cm2 laser light; type: functional, organism-based
Outline: (§2)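 Biofilms were grown 16 h at 37°C in TSB + 0.25% glucose, with plasma-coated wells for S. aureus. They were then incubated with TBO (10–80 μM tested) in the dark for 30 min at 37°C and irradiated with a 640 nm diode laser, 1-cm spot, 42 mW/cm², at varied light doses. Cells were scraped, sonicated, serially diluted, and plated. Surviving fraction is CFU (TBO + light)/CFU (TBO alone). Duplicate biofilms, three experiments.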

[4] = system: Staphylococcus epidermidis; assay: Phototoxicity against Staphylococcus epidermidis 1457 grown as biofilms assessed as decrease in survival incubated at 40 uM followed by irradiation with 1 to 200 J/cm2 laser light; type: functional, organism-based; outline: as §2
Staphylococcus aureus [5] = assay: Phototoxicity against Staphylococcus aureus isolate LP grown as biofilms incubated at > 40 uM followed by irradiation with 1 to 200 J/cm2 laser light; type: functional, organism-based; outline: as §2
[6] = system: Staphylococcus epidermidis; assay: Phototoxicity against Staphylococcus epidermidis 1457 grown as biofilms incubated at > 40 uM followed by irradiation with 1 to 200 J/cm2 laser light; type: functional, organism-based; outline: as §2
[7] = system: Staphylococcus epidermidis; assay: Phototoxicity against Staphylococcus epidermidis 1457 grown as biofilms assessed as log reduction in survival fraction incubated at 40 uM for 30 mins followed by irradiation with 100 J/cm'2 laser light in presence of TEDTA pretreated for 1 hr; type: functional
Outline: (§3)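 Biofilms were pretreated with 20 mM TEDTA in PBS for 1 h. They were then given 40 μM TBO, 30 min in the dark at 37°C, and 640 nm laser at 42 mW/cm² to 100 J/cm². Colony counts were made after scraping, sonication, and plating. Controls: TEDTA+TBO without light, TEDTA alone, and untreated. Survival was compared with TBO + light without TEDTA using an unpaired two-sided t test.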

Staphylococcus aureus [8] = assay: Increase in phototoxicity against Staphylococcus aureus isolate LP grown as biofilms incubated at 40 uM for 30 mins followed by irradiation with 100 J/cm'2 laser light in presence of TEDTA pretreated for 1 hr; type: functional, organism-based; outline: as §3
[9] = system: Staphylococcus epidermidis; assay: Phototoxicity against Staphylococcus epidermidis 1457 grown as biofilms assessed as dead cells incubated at 40 uM for 30 mins followed by irradiation with 200 J/cm'2 laser light using propidium iodide staining by confocal laser scanning microscopy; type: functional, organism-based
Outline: (§4)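 Biofilms were grown 16 h at 37°C on glass coverslips, plasma-coated for S. aureus, and treated with 40 μM TBO for 30 min in the dark, then left dark or irradiated at 640 nm to 100 or 200 J/cm². They were stained with SYTO9/propidium iodide (1 μl of each stock per 3 ml PBS) for 15 min at 22°C in the dark and imaged by confocal microscopy. Red = membrane-damaged/dead, green = viable.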

Staphylococcus aureus [10] = assay: Phototoxicity against Staphylococcus aureus isolate LP grown as biofilms assessed as dead cells incubated at 40 uM for 30 mins followed by irradiation with 200 J/cm'2 laser light using propidium iodide staining by confocal laser scanning microscopy; type: functional, organism-based; outline: as §4
[11] = system: Staphylococcus epidermidis; assay: Phototoxicity against Staphylococcus epidermidis 1457 grown as biofilms assessed as dead cells incubated at 40 uM for 30 mins followed by irradiation with 100 J/cm'2 laser light using SYTO9 staining by confocal laser scanning microscopy; type: functional, organism-based; outline: as §4
Staphylococcus aureus [12] = assay: Phototoxicity against Staphylococcus aureus isolate LP grown as biofilms assessed as dead cells incubated at 40 uM for 30 mins followed by irradiation with 100 J/cm'2 laser light using SYTO9 staining by confocal laser scanning microscopy; type: functional, organism-based; outline: as §4
[13] = system: Staphylococcus epidermidis; assay: Phototoxicity against Staphylococcus epidermidis 1457 grown as biofilms assessed as appearance of large cellular aggregates surrounded by extracellular matrix incubated at 40 uM for 30 mins in dark by scanning electron microscopy; type: functional, organism-based
Outline: (§5)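 Biofilms were grown on Thermanox coverslips in TSB, precoated with 20% human plasma for S. aureus, and incubated with 40 μM TBO for 30 min in the dark, either unirradiated or irradiated at 100 J/cm². They were washed, fixed in 2.5% glutaraldehyde/0.1 M cacodylate pH 7.2 for 1 h at 4°C, ethanol-dehydrated, critical-point dried, and gold-coated. SEM was at ×1,000.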

Staphylococcus aureus [14] = assay: Phototoxicity against Staphylococcus aureus isolate LP grown as biofilms assessed as appearance of large cellular aggregates surrounded by extracellular matrix incubated at 40 uM for 30 mins in dark by scanning electron microscopy; type: functional, organism-based; outline: as §5
[15] = system: Staphylococcus epidermidis; assay: Phototoxicity against Staphylococcus epidermidis 1457 grown as biofilms assessed as reduction in adherent bacterial count incubated at 40 uM for 30 mins followed by irradiation with 100 J/cm'2 laser light by scanning electron microscopy; type: functional, organism-based; outline: as §5
Staphylococcus aureus [16] = assay: Phototoxicity against Staphylococcus aureus isolate LP grown as biofilms assessed as reduction in adherent bacterial count incubated at 40 uM for 30 mins followed by irradiation with 100 J/cm'2 laser light by scanning electron microscopy; type: functional, organism-based; outline: as §5
[17] = system: Staphylococcus epidermidis; assay: Phototoxicity against Staphylococcus epidermidis 1457 grown as biofilms assessed as reduction in adherent bacterial count incubated at 40 uM for 30 mins followed by irradiation with 100 J/cm'2 laser light by scanning electron microscopy in presence of TEDTA pretreated for 1 hr; type: functional, organism-based
Outline: (§6)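 Thermanox coverslip biofilms (plasma-precoated for S. aureus) were pretreated with 20 mM TEDTA for 1 h, given 40 μM TBO for 30 min in the dark, and irradiated at 100 J/cm². They were then fixed in glutaraldehyde/cacodylate, dehydrated in graded ethanol, critical-point dried, gold-coated, and imaged by SEM at ×1,000.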

Staphylococcus aureus [18] = assay: Phototoxicity against Staphylococcus aureus isolate LP grown as biofilms assessed as reduction in adherent bacterial count incubated at 40 uM for 30 mins followed by irradiation with 100 J/cm'2 laser light by scanning electron microscopy in presence of TEDTA pretreated for 1 hr; type: functional, organism-based; outline: as §6
[19] = Ratio of phototoxicity against Staphylococcus aureus isolate LP grown as biofilms to phototoxicity against Staphylococcus epidermidis 1457; type: functional
Outline: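 Cell survival for each species was derived as CFU (TBO + light)/CFU (TBO alone) after biofilms were incubated with 40 μM TBO for 30 min in the dark and irradiated with a 640 nm diode laser at 42 mW/cm², compared at 25 J/cm². Unpaired two-sided t test.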

Staphylococcus aureus [20] = assay: Phototoxicity against Staphylococcus aureus isolate LP grown as biofilms assessed as dead cells incubated at 40 uM for 30 mins in dark using SYTO9 staining by confocal laser scanning microscopy; type: functional, organism-based; outline: as §4
[21] = system: Staphylococcus epidermidis; assay: Phototoxicity against Staphylococcus epidermidis 1457 grown as biofilms assessed as dead cells incubated at 40 uM for 30 mins in dark using SYTO9 staining by confocal laser scanning microscopy; type: functional, organism-based; outline: as §4
Staphylococcus aureus [22] = assay: Phototoxicity against Staphylococcus aureus isolate LP grown as biofilms assessed as dead cells incubated at 40 uM for 30 mins in dark using SYTO9 staining by confocal laser scanning microscopy in presence of TEDTA pretreated for 1 hr; type: functional, organism-based
Outline: (§7)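 Coverslip biofilms (plasma-coated for S. aureus) were pretreated with 20 mM TEDTA for 1 h and exposed to 40 μM TBO for 30 min in the dark. They were stained with SYTO9 plus propidium iodide for 15 min at 22°C in the dark and examined by confocal laser scanning microscopy for red (dead) versus green (viable) cells.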

[23] = system: Staphylococcus epidermidis; assay: Phototoxicity against Staphylococcus epidermidis 1457 grown as biofilms assessed as dead cells incubated at 40 uM for 30 mins in dark using SYTO9 staining by confocal laser scanning microscopy in presence of TEDTA pretreated for 1 hr; type: functional, organism-based; outline: as §7

Compound: Cc1cc2nc3ccc(N(C)C)cc3[s+]c2cc1N.[Cl-] [TOLONIUM CHLORIDE]
- Activity (Staphylococcus aureus [1]): inactive
- Activity [2]: inactive
- Activity (Staphylococcus aureus [3]): Active
- Activity [4]: Active
- Activity (Staphylococcus aureus [5]): Active
- Activity [6]: Active
- Activity [7]: 1
- Activity (Staphylococcus aureus [8]): inactive
- Activity [9]: Active
- Activity (Staphylococcus aureus [10]): Active
- Activity [11]: inactive
- Activity (Staphylococcus aureus [12]): inactive
- Activity [13]: Active
- Activity (Staphylococcus aureus [14]): Active
- Activity [15]: Active
- Activity (Staphylococcus aureus [16]): Active
- Activity [17]: Active
- Activity (Staphylococcus aureus [18]): Active
- Ratio [19]: 10
- Activity (Staphylococcus aureus [20]): inactive
- Activity [21]: inactive
- Activity (Staphylococcus aureus [22]): Active
- Activity [23]: Active

— ChEMBL document CHEMBL1152464, “Toluidine blue-mediated photodynamic effects on staphylococcal biofilms” (2008)
